From ChEMBL document CHEMBL3526151, “Reversible disulfide formation of the glutamate carboxypeptidase II inhibitor E2072 results in prolonged systemic exposures in vivo” (Drug Metab Dispos, 2012)

Experiments:
[1] = Volume of distribution in Sprague-Dawley rat at 1 mg/kg, iv administered as bolus injection measured under fasted conditions by LC-MS/MS analysis; assay type: ADME, organism-based; set-up: dose 1 mg/kg, route intravenous; settings: in vivo
How it was run: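 Jugular-cannulated male Sprague-Dawley rats, 280–330 g, fasted overnight to 4 h post-dose. Single dose in 50 mM HEPES-buffered saline pH 7.4, by oral gavage or as tail-vein i.v. bolus. Blood into heparin/NEM tubes at 0–24 h. Plasma measured by LC-MS/MS; noncompartmental analysis; Tmax observed; Vd = dose/(AUCinf·λz).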

[2] = Phase 2 metabolic stability in monkey liver microsomes assessed as compound remaining at 10 uM measured for 1 hr by LC-MS/MS analysis; assay type: ADME, Macaca mulatta; settings: rhesus monkey, read-out: Stability
How it was run: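 For glucuronidation, compound was preincubated at 37°C in 50 mM Tris-HCl, pH 7.5, with 0.5 mg/ml liver microsomes, 8 mM MgCl2 and 25 µg/ml alamethicin. Reactions were started in duplicate with 2 mM UDPGA (final). Samples were taken up to 1 h, quenched with acetonitrile containing internal standard, and compound disappearance was measured by LC-MS/MS.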

[3] = Drug recovery in cynomolgus monkey serum protein binding experiment; settings: in vitro
[4] = Phase 2 metabolic stability in rat liver microsomes assessed as compound remaining at 10 uM measured for 1 hr by LC-MS/MS analysis in absence of cofactors; assay type: ADME; settings: read-out: Stability
How it was run: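 Glucuronidation in liver microsomes of the named species, 0.5 mg/ml protein, compound at 10 μM final, in 50 mM Tris-HCl pH 7.5 with 8 mM MgCl2 and 25 μg/ml alamethicin. Preincubated at 37°C, then started with 2 mM UDPGA (final); cofactor-free controls run alongside. Duplicate reactions, sampled up to 1 h, quenched with cold acetonitrile plus internal standard; disappearance followed by LC-MS/MS.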

[5] = tested on: Rattus norvegicus; assay: Clearance in Sprague-Dawley rat at 10 mg/kg, iv administered as bolus injection measured under fasted conditions by LC-MS/MS analysis; assay type: ADME, organism-based; set-up: dose 10 mg/kg, route intravenous; settings: in vivo
How it was run: (§1)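 Male Sprague-Dawley rats (280–330 g), jugular vein cannulated, fasted overnight until 4 h post-dose. Single tail-vein bolus of 0.1, 1, 10 or 30 mg/kg in 50 mM HEPES buffered saline, pH 7.4. Blood drawn 0–24 h into heparin tubes containing NEM. Plasma quantified by LC-MS/MS after NEM derivatization. Noncompartmental analysis: AUClast by linear trapezoidal rule, Cl = dose/AUC0-∞. Mean ± S.D., n = 4–9.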

[6] = Oral bioavailability in Sprague-Dawley rat at 1 mg/kg administered via gavage measured under fasted conditions by LC-MS/MS analysis; assay type: ADME, organism-based; settings: in vivo
[7] = Phase 1 metabolic stability in mouse liver microsomes assessed as compound remaining at 10 uM measured for 1 hr by LC-MS/MS analysis in absence of cofactors; assay type: ADME; settings: read-out: Stability
How it was run: (§2)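 Cofactor-free controls were run for each microsomal incubation: 0.5 mg/ml liver microsomes with 10 µM compound, omitting cofactors, so that cofactor-independent degradation could be measured. Samples were taken up to 1 h, quenched with acetonitrile containing internal standard, and the percent remaining was determined by LC-MS/MS.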

[8] = AUC(0 to infinity) in Sprague-Dawley rat at 10 mg/kg, po administered via gavage measured under fed conditions by LC-MS/MS analysis; assay type: ADME, organism-based; set-up: time infinity, dose 10 mg/kg, route oral; settings: plasma
How it was run: (§3)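 Nonfasted male Sprague-Dawley rats given a single 10 mg/kg oral dose in 50 mM HEPES buffered saline, pH 7.4. Plasma collected 0.25–24 h into heparin/NEM tubes and assayed by LC-MS/MS. Noncompartmental parameters derived, including Cl/F and Vd/F. Mean ± S.D., n = 6–9.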

[9] = AUC(0 to infinity) in Sprague-Dawley rat at 1 mg/kg, po administered via gavage measured under fasted conditions by LC-MS/MS analysis; assay type: ADME, organism-based; set-up: time infinity, dose 1 mg/kg, route oral; settings: plasma
How it was run: (§4)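 Fasted male Sprague-Dawley rats (280–330 g) received 0.1, 1, 10 or 30 mg/kg by oral gavage in 50 mM HEPES buffered saline, pH 7.4. Blood drawn at 0.25–24 h into heparin/NEM tubes; plasma analyzed by LC-MS/MS. Cmax taken as observed. AUC by linear trapezoidal rule with extrapolation by λz. Cl/F and Vd/F reported. Mean ± S.D., n = 4–9.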

[10] = Cmax in cynomolgus monkey at 5 mg/kg, po by LC-MS/MS analysis; assay type: ADME, organism-based, Macaca fascicularis; set-up: dose 5 mg/kg, route oral; settings: in vivo
How it was run: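 Cynomolgus monkeys (n = 3) received a nominal 5 mg/kg dose in 50 mM HEPES, TCEP-treated to prevent disulfide formation. Dosing was either an IV bolus via cephalic or saphenous vein or oral. Arterial cannula blood was collected into NEM-containing heparinized tubes for up to 9 days and analyzed by LC-MS/MS. Noncompartmental analysis gave t1/2 = 0.693/λz and F% = dose-normalized mean AUCinf p.o./i.v. ×100.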

[11] = Phase 1 metabolic stability in human liver microsomes assessed as compound remaining at 10 uM measured for 1 hr by LC-MS/MS analysis in absence of cofactors; assay type: ADME; settings: read-out: Stability; how it was run: as §2
[12] = tested on: Rattus norvegicus; assay: Apparent oral clearance in Sprague-Dawley rat at 0.1 mg/kg, po administered via gavage measured under fasted conditions by LC-MS/MS analysis; assay type: ADME, organism-based; set-up: dose 0.1 mg/kg, route oral; settings: in vivo; how it was run: as §4
[13] = tested on: Rattus norvegicus; assay: Analgesic activity in Sprague-Dawley rat chronic constriction injury model assessed as change in paw withdrawal latency at 10 mg/kg/day, po measured 11 days after drug treatment cessation (reference value: -2.77 +/-0.3 s); assay type: functional
[14] = Half life in Sprague-Dawley rat at 30 mg/kg, iv administered as bolus injection measured under fasted conditions by LC-MS/MS analysis; assay type: ADME, organism-based; set-up: dose 30 mg/kg, route intravenous; settings: in vivo
[15] = Phase 1 metabolic stability in rat liver microsomes assessed as compound remaining at 10 uM measured for 1 hr by LC-MS/MS analysis in absence of cofactors; assay type: ADME; settings: read-out: Stability; how it was run: as §2
[16] = Cmax in Sprague-Dawley rat kidney at 10 mg/kg, po administered as single dose measured per gm of tissue by LC-MS/MS analysis; assay type: ADME, organism-based; set-up: dose 10 mg/kg, route oral
How it was run: (§5)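 Male Sprague-Dawley rats were dosed orally with 10 mg/kg/day, either once or daily for 5 days; n = 4 per group. Blood was taken by cardiac puncture and liver, kidney, brain and sciatic nerve were collected at 0–8 h post-dose. Tissues were homogenized in PBS containing NEM at equal volume per gram. NEM-derivatized analyte was extracted with methanol and quantified by LC-MS/MS (1–5000 ng/ml). Cmax is the observed value.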

[17] = Cmax in Sprague-Dawley rat at 10 mg/kg, po administered via gavage measured under fed conditions by LC-MS/MS analysis; assay type: ADME, organism-based; set-up: dose 10 mg/kg, route oral; settings: in vivo; how it was run: as §3
[18] = Oral bioavailability in Sprague-Dawley rat at 30 mg/kg administered via gavage measured under fasted conditions by LC-MS/MS analysis; assay type: ADME, organism-based; settings: in vivo
[19] = Cmax in Sprague-Dawley rat sciatic nerve at 10 mg/kg/day, po administered measured per gm of tissue for 5 days by LC-MS/MS analysis; assay type: ADME, organism-based; set-up: dose 10 mg/kg/day, route oral; how it was run: as §5
[20] = Clearance in Sprague-Dawley rat at 0.1 mg/kg, iv administered as bolus injection measured under fasted conditions by LC-MS/MS analysis; assay type: ADME, organism-based; set-up: dose 0.1 mg/kg, route intravenous; settings: in vivo; how it was run: as §1
[21] = Cmax in Sprague-Dawley rat brain at 10 mg/kg/day, po administered for 5 days measured per gm of tissue by LC-MS/MS analysis; assay type: ADME, organism-based; set-up: dose 10 mg/kg/day, route oral; how it was run: as §5
[22] = Cmax in Sprague-Dawley rat liver at 10 mg/kg/day, po administered for 5 days measured per gm of tissue by LC-MS/MS analysis; assay type: ADME, organism-based; set-up: dose 10 mg/kg/day, route oral; how it was run: as §5

- Vd [1]: 0.21 L/kg
- remaining at 1 h, 10 µM [2]: > 90%
- Drug recovery [3]: 80%
- remaining at 1 h, 10 µM [4]: > 90%
- CL [5]: 4.5 mL/min/kg
- bioavailability [6]: 23.7%
- remaining at 1 h, 10 µM [7]: > 90%
- AUC(0-inf) [8]: 37100 ng·h/mL
- AUC(0-inf) [9]: 3210 ng·h/mL
- Cmax [10]: 10500 ng/mL
- remaining at 1 h, 10 µM [11]: > 90%
- CL/F [12]: 8.5 mL/min/kg
- half-life [14]: 4.07 h
- remaining at 1 h, 10 µM [15]: > 90%
- Cmax [16]: 405 ng/g
- Cmax [17]: 16200 ng/mL
- bioavailability [18]: 37.5%
- Cmax [19]: 165 ng/g
- clearance [20]: 1 mL/min/kg
- Cmax [21]: 32.4 ng/g
- Cmax [22]: 457 ng/g
Structure (SMILES): O=C(O)c1cccc(-c2cccc(CCS)c2C(=O)O)c1
- Time [13]: -1.9 s
